Legend:
Type in all cases: functional
Rattus norvegicus [1] = test: Effect on level of triglyceride in (relative to untreated control) in cholesterol fed-male rats at 62 mg/kg/day
Summary of the method: (§1)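 Serum triglycerides were measured in groups of six male Sprague–Dawley rats on a cholic acid/cholesterol-supplemented diet. Compound was dosed in the diet, ad libitum, for eight days. Results are % change relative to untreated controls, with significance at p < 0.05.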

Rattus norvegicus [2] = test: Effect on level of total cholesterol (relative to untreated control) in cholesterol fed-male rats at 62 mg/kg/day
Summary of the method: (§2)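 Male Sprague–Dawley rats (groups of six) fed a cholic acid- and cholesterol-supplemented diet; compound mixed into the diet, given ad libitum for eight days. Lipoproteins were separated by ultracentrifugation, and cholesterol was measured by an enzymatic colorimetric method. Results are % change versus untreated controls, with significance at p < 0.05.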

Rattus norvegicus [3] = test: Effect on level of apolipoprotein (Apo) AI (relative to untreated control) in cholesterol fed-male rats at 62 mg/kg/day
Summary of the method: (§3)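 Six male Sprague–Dawley rats per group, fed a cholic acid/cholesterol-supplemented diet, received compound in the diet ad libitum for eight days. Serum Apo A–I was measured by SDS-PAGE or by rat competition ELISA and reported as % change versus untreated controls (p < 0.05). Gemfibrozil was the internal positive control in each study.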

Rattus norvegicus [4] = test: Effect on change in body weight gain (relative to untreated control) in cholesterol fed-male rats at 62 mg/kg/day
Summary of the method: (§4)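 Male Sprague–Dawley rats, six per group, on a cholic acid- and cholesterol-supplemented diet. Compounds were mixed into the diet and given ad libitum for eight days. Change in body weight gain is expressed as a percentage of untreated controls. Significance was set at p < 0.05 versus untreated controls.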

Rattus norvegicus [5] = test: Effect on level of high density lipoprotein cholesterol (relative to untreated control) in cholesterol fed-male rats at 62 mg/kg/day; summary of the method: as §2
Rattus norvegicus [6] = test: Effect on change in body weight gain (relative to untreated control) in cholesterol fed-male rats at 38 mg/kg/day; summary of the method: as §4
Rattus norvegicus [7] = test: Effect on level of apolipoprotein (Apo) AI (relative to untreated control) in cholesterol fed-male rats at 38 mg/kg/day; summary of the method: as §3
Rattus norvegicus [8] = test: Effect on level of high density lipoprotein cholesterol (relative to untreated control) in cholesterol fed-male rats at 38 mg/kg/day
Summary of the method: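 Cholic acid/cholesterol-fed male Sprague–Dawley rats (n = 6 per group) were dosed via diet ad libitum for eight days. Lipoproteins were separated by ultracentrifugation and HDL cholesterol was quantified by an enzymatic colorimetric method. Values are % change relative to untreated controls, with significance at p < 0.05. Gemfibrozil was the internal positive control.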

Rattus norvegicus [9] = test: Effect on level of triglyceride in (relative to untreated control) in cholesterol fed-male rats at 38 mg/kg/day; summary of the method: as §1
Rattus norvegicus [10] = test: Effect on level of total cholesterol (relative to untreated control) in cholesterol fed-male rats at 38 mg/kg/day; summary of the method: as §2
Rattus norvegicus [11] = test: Effect on change in body weight gain (relative to untreated control) in cholesterol fed-male rats at 76 mg/kg/day; summary of the method: as §4
Rattus norvegicus [12] = test: Effect on level of total cholesterol (relative to untreated control) in cholesterol fed-male rats at 76 mg/kg/day; summary of the method: as §2
Rattus norvegicus [13] = test: Effect on level of apolipoprotein (Apo) AI (relative to untreated control) in cholesterol fed-male rats at 76 mg/kg/day; summary of the method: as §3
Rattus norvegicus [14] = test: Effect on level of triglyceride in (relative to untreated control) in cholesterol fed-male rats at 76 mg/kg/day; summary of the method: as §1
Rattus norvegicus [15] = test: Effect on level of high density lipoprotein cholesterol (relative to untreated control) in cholesterol fed-male rats at 76 mg/kg/day; summary of the method: as §2
Rattus norvegicus [16] = test: Effect on level of total cholesterol (relative to untreated control) in cholesterol fed-male rats at 78 mg/kg/day; summary of the method: as §2
Rattus norvegicus [17] = test: Effect on level of apolipoprotein (Apo) AI (relative to untreated control) in cholesterol fed-male rats at 78 mg/kg/day; summary of the method: as §3
Rattus norvegicus [18] = test: Effect on level of triglyceride in (relative to untreated control) in cholesterol fed-male rats at 78 mg/kg/day
Summary of the method: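 Compound given in diet ad libitum for eight days to groups of six male Sprague–Dawley rats on a cholic acid and cholesterol-supplemented diet. Serum triglycerides expressed as % change relative to untreated controls, with significance at p < 0.05. Gemfibrozil served as internal positive control within each study.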

Rattus norvegicus [19] = test: Effect on change in body weight gain (relative to untreated control) in cholesterol fed-male rats at 78 mg/kg/day; summary of the method: as §4
Rattus norvegicus [20] = test: Effect on level of high density lipoprotein cholesterol (relative to untreated control) in cholesterol fed-male rats at 78 mg/kg/day; summary of the method: as §2

Q: Which Activity (Rattus norvegicus [1]) does the source give for `Cc1ccc(Cl)cc1N/C(S)=N/C[C@@H](C)O` here?
A: -68%

Q: What about the Activity (Rattus norvegicus [2]) of the same compound?
A: -1%

Q: What about the Activity (Rattus norvegicus [3]) of the same compound?
A: 25%

Q: What about the Activity (Rattus norvegicus [4]) of the same compound?
A: -69%

Q: What about the Activity (Rattus norvegicus [5]) of the same compound?
A: 60%

Q: `Cc1ccc(Cl)cc1/N=C(\S)NCC(=O)O` was tested. Which Activity (Rattus norvegicus [6]) did it give?
A: 10%

Q: What about the Activity (Rattus norvegicus [7]) of the same compound?
A: 14%

Q: What about the Activity (Rattus norvegicus [8]) of the same compound?
A: 8%

Q: What about the Activity (Rattus norvegicus [9]) of the same compound?
A: 4%

Q: What about the Activity (Rattus norvegicus [10]) of the same compound?
A: 24%

Q: `Cc1ccc(Cl)cc1N/C(S)=N/[C@@H](C)CO` was tested. Which Activity (Rattus norvegicus [11]) did it give?
A: 10%

Q: And the Activity (Rattus norvegicus [12])?
A: 48%

Q: And the Activity (Rattus norvegicus [13])?
A: 20%

Q: And the Activity (Rattus norvegicus [14])?
A: 1%

Q: What about the Activity (Rattus norvegicus [15]) of the same compound?
A: 32%

Q: Which results are given for `Cc1ccc(Cl)cc1/N=C(\S)N1CCC(O)C1` (stereo not given)?
A: Activity (Rattus norvegicus [16]): -5%; Activity (Rattus norvegicus [17]): 4%; Activity (Rattus norvegicus [18]): -24%; Activity (Rattus norvegicus [19]): 2%; Activity (Rattus norvegicus [20]): 9%

From ChEMBL document CHEMBL1144306, “1-Hydroxyalkyl-3-phenylthioureas as novel HDL-elevating agents” (2005)
